# Screening results: PubChem BioAssay, Sanford-Burnham Center for Chemical Genomics
# FLuc inhib CS = inhibits firefly luciferase, flagging false hits in luciferase inhibition screens. inhibition, % at 10 µM. 200,000 tested, 1.5% active. P08659. ATPLite firefly luciferase biochemical luminescence, 10 min. AID 1006;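 active = inhibition above about 50% when tested at 10 µM, limit read from the data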
# Diaphorase act = counter-screen for diaphorase-based assays: diaphorase activators and chemical reducers; Diaphorase/resazurin coupled assay, resorufin fluorescence, 16 min; active compounds read high; 1 = vehicle wells, 0 = NADH-free wells; activation factor at 20 µM; 190,000 tested, 0.005% active; AID 1229;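 active = diaphorase activity raised at least twofold by the compound at 20 µM; inactive = activation factor below 2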
#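 Material: Purified diaphorase enzyme from Clostridium kluyveri | Buffer or medium: 50 mM HEPES pH 7.4 with 4.542 mM MgCl2, 0.005% Tween 20 | Times: 16 min enzyme reaction, ambient temperature | Signal: Red resorufin fluorescence at 544/590 nm excitation/emission | Measure: Increased resorufin signal from activators or reducing compounds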
# Diaphorase inh = diaphorase inhibition or chemical oxidation counter-screen | inhibition, % at 20 µM | 190,000 tested, 0.69% active | diaphorase resazurin-to-resorufin fluorescence, NADH, 16 min; bacterial (C. kluyveri) enzyme, not human | AID 1217;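 active = primary screen inhibition at 20 µM above a set limit, cut at about 50% in these data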;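 also: plate controls were DMSO with full reaction for no effect and wells lacking NADH for full effect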
#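 Test system: bacterial diaphorase enzyme (C. kluyveri); Quantity: 0.14 U/mL diaphorase, enzyme working solution; Times: reaction incubation of 16 min at room temperature; Measured by: fluorescence of resorufin formed from resazurin, Ex 544/Em 590 nm; Benchmarks: positive control minus NADH, DMSO neutral control.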
# PMI act hi M6P = activators of human phosphomannose isomerase at near-saturating mannose 6-phosphate; coupled PMI enzyme assay, resazurin fluorescence, 20 min; active compounds read high; 1 = untreated enzyme, 0 = substrate-free blank; activation factor at 20 µM; 190,000 tested, 0.34% active; AID 1216;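 active = activation factor of 2 or more at 20 µM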
# Target sequence (P34949 whole entry, looked up): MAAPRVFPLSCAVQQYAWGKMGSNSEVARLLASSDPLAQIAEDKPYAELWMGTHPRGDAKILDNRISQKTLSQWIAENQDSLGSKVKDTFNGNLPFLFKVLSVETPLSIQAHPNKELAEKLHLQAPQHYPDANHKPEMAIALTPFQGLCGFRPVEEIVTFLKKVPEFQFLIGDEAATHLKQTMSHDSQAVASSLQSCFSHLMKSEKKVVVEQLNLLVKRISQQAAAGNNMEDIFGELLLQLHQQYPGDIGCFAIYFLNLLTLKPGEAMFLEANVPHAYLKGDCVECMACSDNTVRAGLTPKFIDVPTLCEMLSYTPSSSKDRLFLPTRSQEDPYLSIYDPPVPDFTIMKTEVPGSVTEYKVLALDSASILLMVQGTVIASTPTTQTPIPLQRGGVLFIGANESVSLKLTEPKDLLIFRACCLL
#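 Material: human phosphomannose isomerase with PGI, G6PDH, diaphorase coupling enzymes. Quantity: 15 ng/mL PMI. Medium: HEPES pH 7.4 buffer with MgCl2 and Tween-20. Reagent: Near-saturating mannose-6-phosphate, 1.0 mM. Compound: 20 µM single dose. Times: enzyme reaction with compound 20 min at room temperature. Detection: resorufin fluorescence at Ex 544/Em 590 nm.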
# PMI activator = increases human mannose-6-phosphate isomerase activity; activation factor at 20 µM; purified human PMI, coupled resazurin fluorescence, 20 min; active compounds read high; 1 = vehicle control, 0 substrate-free wells; 190,000 tested, 0.005% active;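 active = activation factor of 2 or more at 20 µM, relative to plate controls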
# FLuc act counter = firefly luciferase counter-screen for stimulation assays. P08659. ATPlite luciferase biochemical, luminescence, 10 min; 0 = ATP-free wells, 1 = DMSO control. activation factor at 10 µM. 200,000 tested, under 10 active. AID 1027;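 active = luciferase activation factor, scaled between plate controls, of at least 2 with compound at 10 µM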
#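 Assay system: Luciferase/luciferin detection reagent, cell-free biochemical luciferase assay / Also added: ATP substrate / Schedule: 10 min at ambient temperature / Measured by: luminescence measurement of luciferase light output / Benchmarks: low control with PBS replacing ATP, high control enzyme plus ATP without compound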
# Numbers without * were called inactive. Compounds with a hit are over-represented: about 2.5% of the library has one in this group of screens.
SMILES,FLuc inhib CS,Diaphorase act,Diaphorase inh,PMI act hi M6P,PMI activator,FLuc act counter
Cc1ccc(Nc2nc(C3CC3)cs2)cc1,69*,0.9,9,1,0.9,0.3
Clc1nc2ccccc2cc1/C=N/Nc1nc2ccccc2[nH]1,88*,1.1,-5,1.1,1,0.1
Cn1c2ccccc2c2nnc(SCC(=O)NCc3ccoc3)nc21,-1,0.9,11,0.9,1,1
Cc1cc(C)cc(-n2c(C)cc(/C=N\NC(=O)COc3cccc4cccnc34)c2C)c1,-8,0.8,19,0.9,0.8,1.1
Cc1cc2nc(-c3ccc(SCC(=O)N4CCc5ccccc54)nc3)[nH]c2cc1C,82*,1,-5,0.9,0.9,0.2
CCOc1ccc(/C=C\C(C)=N\O)cc1,69*,0.8,16,0.9,0.9,0.3
CCOC(=O)/C(C#N)=C\c1cc(C)n(-c2ccccc2)c1C,76*,0.8,18,0.8,0.8,0.2
Cn1ccc(C(=O)Oc2ccc(C(=O)Nc3ccc(F)cc3F)cc2)n1,-2,1.2,-17,1.1,1.1,1
CCOc1ccc(C(=O)Nc2ccc(C(F)(F)F)n(C)c2=O)cc1,-3,0.8,16,0.9,1,1
CC(C)NC(=O)C1CCN(C2CCN(Cc3nc4ccccc4s3)CC2)CC1,-2,0.9,10,1,1,1
COc1cc2[nH]c(=S)nc(NCC3CCCO3)c2cc1OC (configuration not stated),-4,0.7,26,1,1,1
COC(=O)C(CCSC)NC(=O)c1cccc([N+](=O)[O-])c1 (configuration not stated),-8,0.9,8,1,1,1.1
O=[N+]([O-])c1cc2c(cc1/C=N/n1c(-c3ccccc3)n[nH]c1=S)OCO2,6,0.4,55*,1,1,0.9
CC(C)OCCCN1CN(S(=O)(=O)c2cccc(Cl)c2)c2nc3ccccc3nc21,-4,0.9,13,1.4,1.2,1
C(=N\NC1=Nc2cccc3cccc1c23)/c1ccccn1,66*,1,2,1,1.1,0.3
Cc1ccc(-c2nc(N/N=C/c3cccnc3)c3ccccc3n2)cc1,97*,0.9,9,1,0.9,0
O=C(Cc1ccccc1)Nc1ccc(NC(=O)c2ccco2)nc1,34,0.8,17,0.9,0.9,0.7
COc1ccc2cc(/C(C)=N/NC(=O)c3cc(-c4cccnc4)nc4ccccc34)ccc2c1,-2,1.2,-17,1.2,1.2,1
CCOc1cc(CNc2ccc3[nH]c(=O)[nH]c3c2)ccc1OCC(=O)NC(C)(C)C,-4,0.3,66*,0.3,0.3,1
Cc1cccc(NC(=O)/C=C/c2ccc(Cl)cc2)n1,83*,0.9,9,0.9,0.9,0.2
CC(=O)Nc1ccc(S(=O)(=O)Nc2cccc(NC(=O)c3ccco3)c2)cc1,-2,0.9,5,1,1,1
COC(=O)c1[nH]c2cc(OC)ccc2c1N,10,0.8,18,0.9,0.9,0.9
CC(C)(C)c1ccc(-c2nnc(NC(=O)c3ccccc3)s2)cc1,6,0.9,9,1,1,0.9
Cc1cc(C)cc(N2C(=O)CSC2c2ccccn2)c1 (configuration not stated),-7,1,-3,1.1,1.1,1.1
O=C(Nc1ccc2nc(-c3ccco3)[nH]c2c1)c1cccs1,77*,0.7,29,1,1.3,0.2
SMILES,FLuc inhib CS,Diaphorase act,Diaphorase inh,PMI act hi M6P,PMI activator,FLuc act counter
CC(/C=N/NC(=O)Cc1cccs1)=C\c1ccco1,-6,0.9,9,0.6,0.9,1.1
CCCCc1c(C)nc2ccc(C)cc2c1SCCC(=O)O,-4,1,-2,1.5,1.5,1
CCOc1ccc(NC(=O)c2ccco2)cc1,76*,0.8,16,0.8,0.8,0.2
Cc1cccc(/C(N)=N/OC(=O)c2cccnc2)c1,64*,0.9,5,1,1,0.4
c1ccc2[nH]c(NN=C3CCCCCC3)nc2c1,82*,1.2,-23,1,1.1,0.2
CSCCNC(=O)c1ccc(C(C)(C)C)cc1,74*,0.9,11,1,0.9,0.3
Cc1cccc(N(CC(=O)NCCC2=CCCCC2)S(C)(=O)=O)c1C,-2,0.9,11,1.1,1,1
COc1ccc(-c2nnc(SCc3csc(N)n3)n2C)cc1,-5,0.9,15,0.9,1,1.1
CC(C)(C)N/N=C/c1c(O)n(-c2ccc(Cl)cn2)c(=O)c2ccccc12,-8,0.9,11,2.5*,1.9,1.1
CCCCc1ccc(-c2ccc(Br)cc2)nc1,44,0.9,11,1,0.9,0.6
CC(C)(C)NC(=O)CN(C(=O)CN1C(=O)C(=O)c2ccccc21)C(C)(C)C,-5,0.9,7,1,1,1.1
CC(C)Oc1ccccc1/C=N/Nc1ccccc1[N+](=O)[O-],-6,0.8,19,0.9,0.8,1.1
Cc1cccc(/C=N/NC(=O)c2ccc(Br)cc2)c1,54*,0.9,8,1.2,1.2,0.5
O=C(Cn1cnc2ccccc2c1=O)c1cccs1,1,1,3,1.1,1,1
COc1ccccc1CNN,-5,0.8,17,2.2*,1.6,1.1
N/C(=N/OC(=O)c1ccccc1Cl)c1nonc1N,52*,1,5,1,1.1,0.5
Cc1ccc(C2CC(c3ccccc3)=NN2C(=S)Nc2ccccc2)o1 (configuration not stated),3,0.2,76*,0.8,0.5,1
Cc1ccc2c(c1)C1C=CCC1C(C(=O)O)N2 (configuration not stated),2,0.4,63*,1.8,1.5,1
